Experimental data: ChEMBL document CHEMBL1138952 (Bioorg Med Chem Lett, 2006)

Key:
Coagulation factor X [1] = molecular target: Coagulation factor X (Homo sapiens, UniProt P00742); test: Binding affinity to human f10a
[2] = Activity in human plasma by aPTT assay; assay type: functional
[3] = molecular target: Urokinase-type plasminogen activator (Homo sapiens, UniProt P00749); test: Binding affinity to urokinase
Plasminogen = Plasminogen (Homo sapiens, UniProt P00747); test: Binding affinity to plasmin
[4] = molecular target: Tissue-type plasminogen activator (Homo sapiens, UniProt P00750); test: Binding affinity to tPA
Chymotrypsinogen B = Chymotrypsinogen B (Homo sapiens, UniProt P17538); test: Binding affinity to chymotrypsin
Coagulation factor IX = Coagulation factor IX (Homo sapiens, UniProt P00740); test: Binding affinity to f9a
Prothrombin = Prothrombin (Homo sapiens, UniProt P00734); test: Binding affinity to thrombin
Coagulation factor X [5] = molecular target: T1, Coagulation factor X (Oryctolagus cuniculus, UniProt O19045); test: Binding affinity to rabbit f10a
T1 sequence (O19045 whole entry): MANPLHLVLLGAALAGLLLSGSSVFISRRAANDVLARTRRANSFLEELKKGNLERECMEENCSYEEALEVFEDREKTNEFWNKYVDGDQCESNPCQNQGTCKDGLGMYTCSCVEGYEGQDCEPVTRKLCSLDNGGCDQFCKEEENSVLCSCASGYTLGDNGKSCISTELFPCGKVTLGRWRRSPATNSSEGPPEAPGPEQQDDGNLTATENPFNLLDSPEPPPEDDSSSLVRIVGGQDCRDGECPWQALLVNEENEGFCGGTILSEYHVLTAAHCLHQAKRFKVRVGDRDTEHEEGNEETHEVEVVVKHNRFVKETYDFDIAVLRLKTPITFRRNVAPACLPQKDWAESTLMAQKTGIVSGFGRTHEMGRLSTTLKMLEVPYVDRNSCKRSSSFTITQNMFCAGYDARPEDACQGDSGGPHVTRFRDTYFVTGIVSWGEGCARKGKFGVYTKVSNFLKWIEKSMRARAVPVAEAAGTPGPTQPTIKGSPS

Oryctolagus cuniculus [6] = test: Inhibition of thrombus formation in rabbit arterio-venous shunt model at 4.6 umol/kg/h, iv; assay type: functional, organism-based
Trypsin = Trypsin (Homo sapiens, UniProt P07477+P07478+P35030); test: Binding affinity to trypsin; assay type: protein assay
[7] = Protein binding in rabbit; assay type: ADME, Oryctolagus cuniculus; conditions: plasma, read-out: PPB (converted)
[8] = molecular target: Vitamin K-dependent protein C (Homo sapiens, UniProt P04070); test: Binding affinity to aPC
Coagulation factor VII = molecular target: T2, Coagulation factor VII (Homo sapiens, UniProt P08709); test: Binding affinity to f7a
T2 sequence (P08709 whole entry): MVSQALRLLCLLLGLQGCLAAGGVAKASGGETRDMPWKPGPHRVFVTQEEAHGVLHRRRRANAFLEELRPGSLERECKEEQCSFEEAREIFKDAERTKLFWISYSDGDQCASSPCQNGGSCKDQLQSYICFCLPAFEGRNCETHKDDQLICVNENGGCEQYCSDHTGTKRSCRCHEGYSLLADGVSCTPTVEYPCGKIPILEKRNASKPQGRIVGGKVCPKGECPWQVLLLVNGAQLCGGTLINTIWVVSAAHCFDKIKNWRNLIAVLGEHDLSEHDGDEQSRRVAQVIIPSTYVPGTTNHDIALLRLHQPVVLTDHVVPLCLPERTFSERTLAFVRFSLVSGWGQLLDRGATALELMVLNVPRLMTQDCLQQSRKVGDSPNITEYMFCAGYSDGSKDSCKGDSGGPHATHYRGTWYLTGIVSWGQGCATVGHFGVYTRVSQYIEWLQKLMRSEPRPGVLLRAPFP

[9] = molecular target: T3, Coagulation factor VII/tissue factor (Homo sapiens) (UniProt P08709+P13726); test: Activity in human plasma by PT assay; assay type: functional, cell-free
Summary of the method: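 In vitro clotting assays (PT, aPTT) were run in human plasma.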

[10] = Oral bioavailability in dog at 0.5 mg/kg, iv and 0.2 mg/kg, po; assay type: ADME, organism-based, Canis lupus familiaris; conditions: in vivo
Summary of the method: (§1)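 Dogs received the compounds as TFA salts in a cassette (N-in-1) format, 0.5 mg/kg intravenously and 0.2 mg/kg orally (n = 2), and pharmacokinetic profiles were determined.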

[11] = (§2) Half life in dog at 0.5 mg/kg, iv and 0.2 mg/kg, po; assay type: ADME, organism-based, Canis lupus familiaris; conditions: in vivo; summary of the method: as §1
[12] = Clearance in dog at 0.5 mg/kg, iv and 0.2 mg/kg, po; assay type: ADME, organism-based, Canis lupus familiaris; conditions: in vivo
[13] = Apparent permeability in Caco-2 cells; assay type: ADME, cell-based; conditions: human
[14] = (§3) Volume of distribution in dog at 0.5 mg/kg, iv and 0.2 mg/kg, po; assay type: ADME, organism-based, Canis lupus familiaris; conditions: in vivo, read-out: Vdss; summary of the method: as §1
Canis familiaris [15] = test: as §2; assay type: ADME, organism-based, Canis lupus familiaris; conditions: in vivo; summary of the method: as §1
Canis familiaris [16] = test: as §3; assay type: ADME, organism-based, Canis lupus familiaris; conditions: in vivo; summary of the method: as §1
[17] = molecular target: T3, Coagulation factor VII/tissue factor (Homo sapiens); test: Activity in rabbit plasma by PT assay; assay type: functional, cell-free; conditions: Oryctolagus cuniculus, target entry is the homologue from another species
Oryctolagus cuniculus [18] = test: Inhibition of thrombus formation in iv dosed rabbit arterio-venous shunt model; assay type: functional, organism-based

Tissue-type plasminogen activator, sequence (P00750 whole entry): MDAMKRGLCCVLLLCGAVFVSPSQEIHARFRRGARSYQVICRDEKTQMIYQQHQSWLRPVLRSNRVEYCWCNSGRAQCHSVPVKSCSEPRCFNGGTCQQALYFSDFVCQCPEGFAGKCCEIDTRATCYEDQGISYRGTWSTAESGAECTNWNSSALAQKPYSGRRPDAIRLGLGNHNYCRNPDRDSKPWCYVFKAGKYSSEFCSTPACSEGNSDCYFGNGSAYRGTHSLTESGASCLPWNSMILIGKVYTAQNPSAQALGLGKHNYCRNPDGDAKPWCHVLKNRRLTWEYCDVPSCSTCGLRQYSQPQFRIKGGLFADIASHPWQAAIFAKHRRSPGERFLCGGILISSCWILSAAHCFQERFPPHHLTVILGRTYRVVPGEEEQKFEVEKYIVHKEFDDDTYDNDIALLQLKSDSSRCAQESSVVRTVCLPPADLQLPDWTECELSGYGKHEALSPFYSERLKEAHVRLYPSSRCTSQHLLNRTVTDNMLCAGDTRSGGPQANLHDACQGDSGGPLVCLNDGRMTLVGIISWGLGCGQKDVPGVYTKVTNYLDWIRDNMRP
Coagulation factor X (Homo sapiens, UniProt P00742), sequence (P00742 41-179 limits assumed): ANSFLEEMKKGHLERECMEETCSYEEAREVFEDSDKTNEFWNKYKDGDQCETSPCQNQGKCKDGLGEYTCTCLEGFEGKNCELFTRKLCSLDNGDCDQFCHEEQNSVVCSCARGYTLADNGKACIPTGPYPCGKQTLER
Coagulation factor X (Homo sapiens, UniProt P00742), sequence (P00742 235-488 limits assumed): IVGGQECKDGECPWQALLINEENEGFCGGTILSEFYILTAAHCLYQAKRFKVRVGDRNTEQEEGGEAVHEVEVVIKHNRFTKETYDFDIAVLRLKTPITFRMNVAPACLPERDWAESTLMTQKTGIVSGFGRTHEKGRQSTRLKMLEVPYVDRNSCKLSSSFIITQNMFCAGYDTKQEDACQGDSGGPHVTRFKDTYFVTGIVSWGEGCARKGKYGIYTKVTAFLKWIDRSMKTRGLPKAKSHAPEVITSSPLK
Chymotrypsinogen B, sequence (P17538 34-164 limits assumed, other chains not shown): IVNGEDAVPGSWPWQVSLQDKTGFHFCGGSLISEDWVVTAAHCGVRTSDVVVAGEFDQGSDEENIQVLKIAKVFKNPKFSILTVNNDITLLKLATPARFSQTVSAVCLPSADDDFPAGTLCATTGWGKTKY
Chymotrypsinogen B, sequence (P17538 167-263 limits assumed, other chains not shown): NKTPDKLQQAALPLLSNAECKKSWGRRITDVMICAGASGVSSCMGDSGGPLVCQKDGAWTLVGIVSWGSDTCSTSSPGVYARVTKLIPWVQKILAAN
Vitamin K-dependent protein C, sequence (P04070 43-197 limits assumed): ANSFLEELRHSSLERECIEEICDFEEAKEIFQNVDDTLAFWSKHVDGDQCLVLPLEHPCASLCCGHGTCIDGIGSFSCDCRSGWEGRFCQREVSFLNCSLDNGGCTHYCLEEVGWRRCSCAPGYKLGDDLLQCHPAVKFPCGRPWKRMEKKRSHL
Vitamin K-dependent protein C, sequence (P04070 212-461 limits assumed): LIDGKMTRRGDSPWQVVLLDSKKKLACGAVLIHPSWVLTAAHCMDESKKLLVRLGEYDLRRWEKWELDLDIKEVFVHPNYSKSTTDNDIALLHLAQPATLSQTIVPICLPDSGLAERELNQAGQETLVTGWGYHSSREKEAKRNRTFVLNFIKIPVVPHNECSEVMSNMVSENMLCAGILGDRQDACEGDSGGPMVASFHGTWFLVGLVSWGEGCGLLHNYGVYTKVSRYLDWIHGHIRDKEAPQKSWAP
Plasminogen, sequence (P00747 97-580 limits assumed): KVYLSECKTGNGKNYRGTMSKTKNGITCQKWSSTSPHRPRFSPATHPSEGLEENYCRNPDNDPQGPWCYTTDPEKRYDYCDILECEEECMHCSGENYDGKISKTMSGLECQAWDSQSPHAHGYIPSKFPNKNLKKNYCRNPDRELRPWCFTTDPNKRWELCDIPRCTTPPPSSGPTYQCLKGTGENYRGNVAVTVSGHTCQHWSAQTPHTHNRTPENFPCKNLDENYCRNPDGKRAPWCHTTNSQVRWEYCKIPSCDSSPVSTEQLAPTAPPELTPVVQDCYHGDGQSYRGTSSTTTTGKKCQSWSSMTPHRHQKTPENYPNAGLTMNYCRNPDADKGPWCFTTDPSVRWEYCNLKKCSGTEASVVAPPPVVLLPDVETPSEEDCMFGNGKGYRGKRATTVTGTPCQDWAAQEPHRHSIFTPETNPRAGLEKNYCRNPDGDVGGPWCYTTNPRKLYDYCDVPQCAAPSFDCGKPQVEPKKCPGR
Plasminogen, sequence (P00747 581-810 limits assumed): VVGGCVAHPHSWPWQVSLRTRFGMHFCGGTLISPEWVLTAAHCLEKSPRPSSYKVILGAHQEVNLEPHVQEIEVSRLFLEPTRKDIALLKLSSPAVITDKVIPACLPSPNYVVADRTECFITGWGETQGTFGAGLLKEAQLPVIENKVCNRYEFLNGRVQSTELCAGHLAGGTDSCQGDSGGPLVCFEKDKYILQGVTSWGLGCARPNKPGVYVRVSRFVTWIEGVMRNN
Coagulation factor IX, sequence (P00740 47-191 limits assumed): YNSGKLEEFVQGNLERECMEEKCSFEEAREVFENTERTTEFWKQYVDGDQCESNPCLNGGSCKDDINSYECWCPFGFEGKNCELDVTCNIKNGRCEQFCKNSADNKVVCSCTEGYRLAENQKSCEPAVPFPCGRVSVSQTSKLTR
Coagulation factor IX, sequence (P00740 227-461 limits assumed): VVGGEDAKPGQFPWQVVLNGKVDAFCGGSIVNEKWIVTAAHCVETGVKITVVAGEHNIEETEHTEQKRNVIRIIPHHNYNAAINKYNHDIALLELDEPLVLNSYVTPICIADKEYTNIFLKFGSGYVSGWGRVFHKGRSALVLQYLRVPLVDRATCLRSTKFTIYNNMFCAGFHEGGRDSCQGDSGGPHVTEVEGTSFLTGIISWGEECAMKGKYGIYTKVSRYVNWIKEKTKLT

## COc1ccc(-n2nc(C(=O)O)c3ncn(-c4ccc(-c5ccccc5S(N)(=O)=O)cc4)c(=O)c32)cc1
Coagulation factor X [1]
  Ki: 38 nM

## COc1ccc(-n2nc(C(N)=O)c3ncn(-c4ccc(-c5ccccc5S(N)(=O)=O)cc4F)c(=O)c32)cc1
[2]
  2aPTT: 9.8 µM
Coagulation factor X [1]
  Ki: 1.2 nM

## CCOC(=O)c1nn(-c2ccc(OC)cc2)c2c(=O)n(-c3ccc(-c4ccccc4CN4CCCC4)cc3F)cnc12
Coagulation factor X [1]
  Ki: 3.6 nM

## COc1ccc(-n2nc(C(N)=O)c3ncn(-c4ccc(-c5ccccc5CN5CCCC5)cc4F)c(=O)c32)cc1 [listing 1 of 2 here]
[3]
  Ki: > 13000 nM
Plasminogen
  Ki: > 15000 nM
[4]
  Ki: > 33000 nM
Chymotrypsinogen B
  Ki: 530 nM
Coagulation factor IX
  Ki: > 15000 nM
[2]
  2aPTT: 3.9 µM
Prothrombin
  Ki: 1800 nM
Coagulation factor X [5]
  Ki: 1.2 nM
Oryctolagus cuniculus [6]
  IC50: > 1000 nM
Oryctolagus cuniculus [6]; iv
  inhibition in vivo at 4.6 µmol/kg/h: 33%
Trypsin
  Ki: > 2500 nM
[7]
  fraction unbound: 0.15
[8]
  Ki: > 76000 nM
Coagulation factor VII
  Ki: > 15000 nM
Coagulation factor X [1]
  Ki: 0.74 nM

## COc1ccc(-n2nc(C(F)(F)F)c3c(C)nn(-c4ccc(-c5ccccc5S(N)(=O)=O)cc4)c(=O)c32)cc1
Coagulation factor X [1]
  Ki: 2.8 nM

## COc1ccc(-n2nc(Cn3cnnn3)c3nc(C)n(-c4ccc(-c5ccccc5CN5CCCC5)cc4)c(=O)c32)cc1
Coagulation factor X [1]
  Ki: 1.4 nM

## COc1ccc(-n2nc(Cn3ncnn3)c3nc(C)n(-c4ccc(-c5ccccc5CN5CCCC5)cc4)c(=O)c32)cc1
[9]
  2PT: 6.5 µM
[2]
  2aPTT: 20.1 µM
Coagulation factor X [1]
  Ki: 1.9 nM

## COc1ccc(-n2nc(C(F)(F)F)c3c(C)nn(-c4ccc(-c5ccccc5CN5CCCC5)cc4)c(=O)c32)cc1
[9]
  2PT: 62 µM
[2]
  2aPTT: 53 µM
Coagulation factor X [1]
  Ki: 2.8 nM

## COc1ccc(-n2nc(C#N)c3ncn(-c4ccc(-c5ccccc5CN5CCCC5)cc4)c(=O)c32)cc1.O=C(O)C(F)(F)F
[10]
  bioavailability: 77%
[11]
  half-life: 8.3 h
[12]
  clearance: 113 mL/min/kg
[13]
  Papp: 3.1 ×10⁻⁶ cm/s
[14]
  Vd: 75 L/kg

## CN(C)Cc1nccn1-c1ccc(NC(=O)c2cc(C(F)(F)F)nn2-c2ccc3onc(N)c3c2)c(F)c1.Cl [RAZAXABAN HYDROCHLORIDE]
[9]
  2PT: 2.1 µM
Canis familiaris [15]
  T1/2: 3.4 h
Canis familiaris [16]
  Vdss: 5.3 L/kg
[7]
  fraction unbound: 0.07

## COc1ccc(-n2nc(C(N)=O)c3ncn(-c4ccc(-c5ccccc5S(N)(=O)=O)cc4)c(=O)c32)cc1
[2]
  2aPTT: 8.7 µM
Coagulation factor X [1]
  Ki: 1.7 nM

## COC(=O)c1nn(-c2ccc(OC)cc2)c2c(=O)n(-c3ccc(-c4ccccc4S(N)(=O)=O)cc3)cnc12
[2]
  2aPTT: 7.1 µM
Coagulation factor X [1]
  Ki: 2.8 nM

## COc1ccc(-n2nc(C#N)c(N)c2C(=O)Nc2ccc(-c3ccccc3S(C)(=O)=O)cc2F)cc1
Coagulation factor X [1]
  Ki: 8.4 nM

## COc1ccc(-n2nc(C(N)=O)c3ncn(-c4ccc(-c5ccccc5CN5CCCC5)cc4F)c(=O)c32)cc1 [listing 2 of 2 here]
[9]
  2PT: 3.4 µM
[17]
  2PT: 1.6 µM

## COC(=O)c1nn(-c2ccc(OC)cc2)c2c(=O)n(-c3ccc(-c4ccccc4S(N)(=O)=O)cc3F)cnc12
Coagulation factor X [1]
  Ki: 1.8 nM

## COc1ccc(-n2nc(C(N)=O)c3ncn(-c4ccc(-c5ccccc5CN5CCCC5)cc4F)c(=O)c32)cc1.O=C(O)C(F)(F)F
[10]
  bioavailability: 96%
[11]
  half-life: 5.1 h
[12]
  clearance: 12.7 mL/min/kg
[13]
  Papp: 15 ×10⁻⁶ cm/s
[14]
  Vd: 4.9 L/kg

## COc1ccc(-n2nc(C#N)c3[nH]c(=O)n(-c4ccc(-c5ccccc5S(C)(=O)=O)cc4F)c(=O)c32)cc1
[2]
  2aPTT: 197 µM
Coagulation factor X [1]
  Ki: 3 nM

## COc1ccc(-n2nc(C(N)=O)c3ncn(-c4ccc(-c5ccccc5CN5CCCC5)cc4)c(=O)c32)cc1.O=C(O)C(F)(F)F
[10]
  bioavailability: 94%
[11]
  half-life: 5.4 h
[12]
  clearance: 9.17 mL/min/kg
[13]
  Papp: 12 ×10⁻⁶ cm/s
[14]
  Vd: 3.9 L/kg

## COc1ccc(-n2nc(CN)c3ncn(-c4ccc(-c5ccccc5S(N)(=O)=O)cc4)c(=O)c32)cc1
Coagulation factor X [1]
  Ki: 22 nM

## COc1ccc(-n2nc(C(N)=O)c3ncn(-c4ccc(-c5ccccc5CN5CCCC5)cc4)c(=O)c32)cc1 [listing 1 of 2 here]
[3]
  Ki: > 13000 nM
Plasminogen
  Ki: > 15000 nM
[4]
  Ki: > 33000 nM
Oryctolagus cuniculus [18]
  ID50: 5.5 µmol/kg/h
Oryctolagus cuniculus [18]; Oryctolagus cuniculus
  IC50: 1200 nM
Chymotrypsinogen B
  Ki: 7930 nM
Coagulation factor IX
  Ki: > 41000 nM
[2]
  2aPTT: 4 µM
Prothrombin
  Ki: 1600 nM
Coagulation factor X [5]
  Ki: 1 nM
Trypsin
  Ki: > 4200 nM
[7]
  fraction unbound: 0.23
[8]
  Ki: > 76000 nM
Coagulation factor VII
  Ki: > 15000 nM

## COc1ccc(-n2nc(C(N)=O)c3ncn(-c4ccc(-c5ccccc5CN5CCCC5)cc4)c(=O)c32)cc1 [listing 2 of 2 here]
[9]
  2PT: 2.2 µM
[17]
  2PT: 1.8 µM

## COc1ccc(-n2nc(Cn3ccnc3)c3nc(C)n(-c4ccc(-c5ccccc5CN5CCCC5)cc4)c(=O)c32)cc1
Coagulation factor X [1]
  Ki: 2.1 nM

## CCOC(=O)c1nn(-c2ccc(OC)cc2)c2c(=O)n(-c3ccc(-c4ccccc4CN4CCCC4)cc3)cnc12
[2]
  2aPTT: 1.8 µM
Coagulation factor X [1]
  Ki: 3.8 nM

## COc1ccc(-n2nc(C#N)c3nc(C)n(-c4ccc(-c5ccccc5CN(C)C)cc4)c(=O)c32)cc1
Coagulation factor X [1]
  Ki: 1.8 nM

## COc1ccc(-n2nc(C(N)=O)c3ncn(-c4ccc(-c5ccccc5CN5CC[C@@H](O)C5)cc4)c(=O)c32)cc1
[9]
  2PT: 3.6 µM
[2]
  2aPTT: 5 µM
Coagulation factor X [1]
  Ki: 1.5 nM

## COc1ccc(-n2nc(C#N)c3ncn(-c4ccc(-c5ccccc5S(N)(=O)=O)cc4)c(=O)c32)cc1
[2]
  2aPTT: 5.8 µM
Coagulation factor X [1]
  Ki: 1.9 nM

## COc1ccc(-n2nc(C(F)(F)F)cc2C(=O)Nc2ccc(-c3ccccc3S(C)(=O)=O)cc2F)cc1
[2]
  2aPTT: 104 µM

## COc1ccc(-n2nc(C#N)c3ncn(-c4ccc(-c5ccccc5CN(C)C)cc4)c(=O)c32)cc1
Coagulation factor X [1]
  Ki: 2.1 nM

## CCOC(=O)c1nn(-c2ccc(OC)cc2)c2c(=O)n(-c3ccc(-c4ccccc4CO)cc3)cnc12
Coagulation factor X [1]
  Ki: 45 nM

## COc1ccc(-n2nc(C#N)c3ncn(-c4ccc(-c5ccccc5CN5CCCC5)cc4)c(=O)c32)cc1
[3]
  Ki: > 13000 nM
Plasminogen
  Ki: > 15000 nM
[4]
  Ki: > 33000 nM
Chymotrypsinogen B
  Ki: 2030 nM
Coagulation factor IX
  Ki: > 15000 nM
Prothrombin
  Ki: 1100 nM
Trypsin
  Ki: > 2500 nM
[8]
  Ki: 48700 nM
Coagulation factor VII
  Ki: > 15000 nM
Coagulation factor X [1]
  Ki: 1.7 nM
